Measured values published in ChEMBL document CHEMBL5032534, “COUPY Coumarins as Novel Mitochondria-Targeted Photodynamic Therapy Anticancer Agents” (J Med Chem, 2021).
One block for each compound: values may come before it. Active and inactive are the calls of the source. The rule behind the calls is not given here.

What was measured:
[1] = Drug uptake in human HeLa cells at 0.5 uM incubated for 30 mins by confocal microscopic analysis; assay type: ADME, cell-based; conditions: 0.5 h
How it was run: (§1)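 HeLa cells in high-glucose DMEM with 10% fetal calf serum were seeded on glass-bottom dishes for 24 h, then loaded with compound for 30 min at 37 °C. They were washed three times with DPBS and kept in phenol-red-free low-glucose DMEM. Live cells were imaged by confocal microscopy at 37 °C with 5% CO2, excited at 561 nm, with emission collected from 570 to 670 nm.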

HeLa [2] = experiment: Induction of ROS generation in human HeLa cells assessed as increase in intracellular ROS level at 5 uM incubated for 1 hr in dark followed by irradiation with visible light for 1 hr under hypoxic condition by DCFH-DA staining based flow cytometric analysis; assay type: functional, cell-based; conditions: time 2.0 hrs
How it was run: (§2)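 HeLa cells were seeded at 2 × 10^4/well for 24 h under 21% or 2% O2. They were co-treated with 5 μM compound plus a scavenger, which stayed present throughout: NAC 5 mM, NaN3 5 mM, mannitol 50 mM, tiron 5 mM, sodium pyruvate 10 mM or Trolox 0.1 mM. Cells were held 1 h dark, then 1 h under visible light, stained 30 min with 10 μM DCFH-DA, trypsinized and analysed by flow cytometry. At least two independent experiments, n = 3.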

HeLa [3] = experiment: Induction of mitochondrial membrane potential loss in human HeLa cells at 5 uM measured after 24 hrs by JC-1 dye-based flow cytometric analysis; assay type: functional, cell-based
How it was run: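 HeLa cells were seeded at 1.5 × 10^5 in 12-well plates for 24 h and treated for 24 h. Vehicle control held 0.4% DMSO and antimycin A (50 μM) served as positive control. Cells were stained with JC-1 (1 μM, 20 min) and analysed by flow cytometry (10^4 events; ex 488 nm; green 530 nm and red 585 nm channels). At least two independent experiments.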

HeLa [4] = experiment: Induction of autophagy in human HeLa cells assessed as increase in MDC-positive autophagic vesicles at 5 uM preincubated for 30 mins followed by light irradiation for 1 hr and further incubated for 6 hrs in drug-free medium by MDC staining based confocal microscopic analysis; assay type: functional, cell-based; conditions: time 1.5 hrs
How it was run: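 HeLa cells were seeded at 1.5 × 10^4 cells/cm2 in chamber slides and given 0.5 h compound incubation, then 1 h visible-light irradiation. Medium was replaced for a 6 h recovery. Cells were stained with monodansylcadaverine (0.05 mM in PBS, 10 min, 310 K) and imaged by confocal microscopy (ex 405 nm). Vacuoles were counted in at least 10 cells from two experiments. Controls were starvation in EBSS for 2 h and resveratrol 50 μM for 2 h.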

HeLa [5] = experiment: Effect on cell cycle distribution in human HeLa cells at 5 uM incubated for 30 mins in dark by RNase/propidium iodide staining based FACS analysis; assay type: functional
How it was run: (§3)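 HeLa cells were seeded at 1.5 × 10^5/well and treated for 0.5 h, with or without 1 h visible-light irradiation, followed by 24 h recovery. Cells were fixed in ice-cold 70% ethanol for 1 h and stained with PI (40 μg/mL) plus RNase (1 μg/mL) for 30 min at 310 K. Analysis was by flow cytometry in the FL2-A channel. At least two independent experiments, n = 3.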

HeLa [6] = experiment: Effect on cell cycle distribution in human HeLa cells assessed as reduction in G1 phase population at 5 uM preincubated for 30 mins in dark followed by light irradiation for 1 hr by RNase/propidium iodide staining based FACS analysis; assay type: functional; conditions: time 1.5 hrs; how it was run: as §3
[7] = Drug uptake in mitochondria of human HeLa cells assessed as drug accumulation at 0.5 uM measured after 30 mins by confocal microscopic analysis; assay type: ADME; conditions: 0.5 h; how it was run: as §1
[8] = Drug uptake in nucleolus of human HeLa cells assessed as drug accumulation at 0.5 uM measured after 30 mins by confocal microscopic analysis; assay type: ADME, subcellular; conditions: 0.5 h; how it was run: as §1
HeLa [9] = experiment: Induction of ROS generation in human HeLa cells at 5 uM incubated for 1 hr in dark followed by irradiation with visible light for 1 hr under normoxic condition in presence of 5 mM NAC by DCFH-DA staining based flow cytometric analysis; assay type: functional, cell-based; conditions: time 2.0 hrs; how it was run: as §2
HeLa [10] = experiment: Induction of ROS generation in human HeLa cells at 5 uM incubated for 1 hr in dark followed by irradiation with visible light for 1 hr under hypoxic condition in presence of 5 mM NAC by DCFH-DA staining based flow cytometric analysis; assay type: functional, cell-based; conditions: time 2.0 hrs; how it was run: as §2
HeLa [11] = experiment: Induction of ROS generation in human HeLa cells at 5 uM incubated for 1 hr in dark followed by irradiation with visible light for 1 hr under normoxic condition in presence of Trolox by DCFH-DA staining based flow cytometric analysis; assay type: functional, cell-based; conditions: time 2.0 hrs; how it was run: as §2
HeLa [12] = experiment: Induction of ROS generation in human HeLa cells at 5 uM incubated for 1 hr in dark followed by irradiation with visible light for 1 hr under hypoxic condition in presence of NaPyr by DCFH-DA staining based flow cytometric analysis; assay type: functional, cell-based; conditions: time 2.0 hrs; how it was run: as §2
HeLa [13] = experiment: Induction of ROS generation in human HeLa cells at 5 uM incubated for 1 hr in dark followed by irradiation with visible light for 1 hr under hypoxic condition in presence of NaN3 by DCFH-DA staining based flow cytometric analysis; assay type: functional, cell-based; conditions: time 2.0 hrs; how it was run: as §2
HeLa [14] = experiment: Induction of ROS generation in human HeLa cells at 5 uM incubated for 1 hr in dark followed by irradiation with visible light for 1 hr under hypoxic condition in presence of Trolox by DCFH-DA staining based flow cytometric analysis; assay type: functional, cell-based; conditions: time 2.0 hrs; how it was run: as §2
[15] = Induction of singlet oxygen generation in air-saturated DCM solution assessed as reduction in 1,3-diphenylisobenzofuran absorption irradiated with 505 nanometer green light by DPBF-based assay; assay type: functional
HeLa [16] = experiment: Induction of autophagy in human HeLa cells […] pretreated with wortmannin for 1 hr followed by irradiation schedule for 1 hr by MDC staining based confocal microscopic analysis; assay type: functional
HeLa [17] = experiment: Induction of apoptosis in human HeLa cells assessed as increase in necrotic cells at 5 uM incubated for 30 mins in dark measured after 24 hrs by Annexin V-FITC/ Propidium iodide staining based flow cytometry analysis; assay type: functional, cell-based; conditions: time 24.5 hrs
How it was run: (§4)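 HeLa cells were seeded at 1.5 × 10^5/well overnight and treated for 0.5 h, with or without 1 h visible-light irradiation, followed by 24 h recovery. Cells were trypsinized, resuspended in binding buffer, labelled with FITC-Annexin V and propidium iodide for 15 min at room temperature in the dark, and analysed by flow cytometry. Cisplatin (30 μM) served as positive control.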

HeLa [18] = experiment: Induction of apoptosis in human HeLa cells assessed as increase in early apoptotic cells at 5 uM preincubated for 30 mins in dark followed by irradiation for 1 hr and measured after 24 hrs by Annexin V-FITC/ Propidium iodide staining based flow cytometry analysis; assay type: functional, cell-based; conditions: time 25.5 hrs; how it was run: as §4
HeLa [19] = experiment: Induction of superoxide anion generation in human HeLa cells assessed as increase in DHE fluorescence at 5 uM incubated for 1 hr in dark followed by irradiation with visible light for 1 hr under hypoxic condition in presence of tiron by DHE staining based flow cytometric analysis; conditions: time 2.0 hrs
[20] = Drug uptake in human HeLa cells at 5 uM incubated for 30 mins by confocal microscopic analysis; assay type: ADME, cell-based; conditions: 0.5 h; how it was run: as §1
[21] = Drug uptake in mitochondria of human HeLa cells assessed as drug accumulation at 5 uM measured after 30 mins by confocal microscopic analysis; assay type: ADME; conditions: 0.5 h; how it was run: as §1
[22] = Drug uptake in nucleolus of human HeLa cells assessed as drug accumulation at 5 uM measured after 30 mins by confocal microscopic analysis; assay type: ADME, subcellular; conditions: 0.5 h; how it was run: as §1

Drug uptake [1]: Active
Drug uptake [7]: Active
Drug uptake [8]: Active
SMILES: CCN(CC)c1ccc2c(c1)O/C(=C(/C#N)c1cc[n+](C)cc1)C=C2C
Activity (HeLa [2]): inactive
Activity (HeLa [3]): inactive
Activity (HeLa [4]): Active
Activity (HeLa [5]): inactive
Activity (HeLa [6]): Active
Activity (HeLa [9]): inactive
Activity (HeLa [10]): inactive
Activity (HeLa [11]): inactive
Activity (HeLa [12]): Active
Activity (HeLa [13]): Active
Activity (HeLa [14]): Active
Activity [15]: Active
Activity (HeLa [16]): inactive
Activity (HeLa [17]): Active
Activity (HeLa [18]): Active
Activity (HeLa [19]): Active

Drug uptake [20]: Active
Drug uptake [21]: Not Active
Drug uptake [22]: Active
SMILES: CCN(CC)c1ccc2c(c1)O/C(=C(/C#N)c1ccncc1)C=C2C
